According to ChEMBL document CHEMBL5046273, “Development of a Novel, Small-Molecule Brain-Penetrant Histone Deacetylase Inhibitor That Enhances Spatial Memory Formation in Mice” (J Med Chem, 2022):
Activity calls are given as the source filed them. No cut-off for these calls is given here.

Legend:
[1] = target: T1, Histone deacetylase 2 (Homo sapiens, UniProt Q92769); experiment: Inhibition of recombinant human full-length HDAC2 incubated for 10 mins by Glo-luminescence assay
How it was run: (§1)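 Compounds were serially diluted and incubated with enzyme for 10 min. HDAC-Glo I/II substrate/developer was then added, and luminescence read after 40 min at 23 °C. IC50 from four-parameter fits from two independent titrations, mean ± SD.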

[2] = Cmax in Swiss Webster mouse liver at 40 mg/kg, ip by LC-MS/MS analysis; type: ADME, organism-based; parameters: route intraperitoneal, dose 40 mg/kg
How it was run: (§2)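 Single i.p. dose of 40 mg/kg in Swiss Webster mice; blood, brain and liver taken at several time points. Tissues homogenized in acetonitrile, centrifuged, spin-filtered, dried and reconstituted, with 4,5-diphenylimidazole as instrument standard. Quantified by LC–MS/MS on a C18 column with a formic acid/MeCN gradient. Mean ± SD (n = 4), fitted to a two-compartment PK model.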

[3] = Elimination rate in Swiss Webster mouse liver at 40 mg/kg, ip by LC-MS/MS analysis; type: ADME, organism-based; how it was run: as §2
[4] = tested on: DU-145; experiment: Cytotoxicity against human DU-145 cells assessed as reduction in cell viability incubated for 48 hrs by MTT assay; type: functional
How it was run: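 DU145 cells grown in DMEM with 10% FBS, penicillin/streptomycin and L-glutamine at 37 °C and 5% CO2. Cells seeded at 14 000/well and allowed to adhere 24 h. Compounds diluted from 10 mM DMSO stocks into medium (final 25–100 μM), DMSO vehicle, triplicate wells, 48 h. MTT 250 μg/mL for 4 h, dissolved in DMSO, A570 (ref 690). Normalized to DMSO; three independent experiments.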

[5] = Drug uptake in BALB/c mouse brain at 40 mg/kg, ip measured upto 60 mins by mass spectroscopy analysis; type: ADME, organism-based; details: in vivo, 1 h
How it was run: (§3)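 BALB/c mice received 40 mg/kg i.p. Retro-orbital blood was collected under isoflurane, then liver and whole brain after CO2 euthanasia, at 10, 30 and 60 min. Acetonitrile extracts were spin-filtered with 4,5-diphenylimidazole as instrument standard and analysed by LC–MS/MS.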

[6] = Drug uptake in BALB/c mouse hippocampus at 20 to 40 mg/kg, ip measured after 10 mins by mass spectroscopy method; type: ADME, organism-based; details: in vivo, dose 20-40 mg/kg
How it was run: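 BALB/c mice were dosed i.p.: 20 mg/kg with brains taken at 10 min (two mice), or 40 mg/kg with brains taken at 10 and 30 min. Dorsal hippocampus was dissected on wet ice, extracted in acetonitrile and analysed by LC–MS/MS in MRM mode (m/z 485 [M+Na+] transitions) against a 4,5-diphenylimidazole internal standard.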

[7] = Tmax in Swiss Webster mouse blood at 40 mg/kg, ip by LC-MS/MS analysis; type: ADME, organism-based; how it was run: as §2
[8] = Cmax in Swiss Webster mouse blood at 40 mg/kg, ip by LC-MS/MS analysis; type: ADME, organism-based; parameters: route intraperitoneal, dose 40 mg/kg; details: in vivo; how it was run: as §2
[9] = Half life in Swiss Webster mouse brain at 40 mg/kg, ip by LC-MS/MS analysis; type: ADME, organism-based; details: in vivo; how it was run: as §2
[10] = target: Histone deacetylase 3 (Homo sapiens, UniProt O15379); experiment: Inhibition of HDAC3 in human DU-145 cells assessed as increase in histone H3 acetylation after 24 hrs by immunofluorescence microscopy; type: cell-based
[11] = target: T1, Histone deacetylase 2; experiment: Inhibition of recombinant human full-length HDAC2 preincubated for 20 mins with DTT followed by enzyme addition and measured after 10 mins by Glo-luminescence assay; how it was run: as §1
[12] = tested on: DU-145; experiment: Cytotoxicity against human DU-145 cells assessed as reduction in cell viability at 50 uM incubated for 48 hrs by MTT assay; type: functional
How it was run: (§4)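 DU145 cells in DMEM with 10% FBS were seeded at 14 000 cells/well and allowed to adhere for 24 h. Test agents were diluted from 10 mM DMSO stocks (100, 50, 25 µM; 10, 5, 1.25 nM) and applied in triplicate for 48 h at 37 °C, 5% CO2, with DMSO as vehicle. Read-out was 250 µg/mL MTT for 4 h, DMSO solubilization, and A570 with 690 nm reference. Values normalized to DMSO.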

[13] = target: T2, Histone deacetylase 8 (Homo sapiens, UniProt Q9BY41); experiment: Inhibition of HDAC8 in human DU-145 cells assessed as increase in histone H3 acetylation after 24 hrs by immunofluorescence microscopy; type: cell-based
T2 sequence (Q9BY41 whole entry): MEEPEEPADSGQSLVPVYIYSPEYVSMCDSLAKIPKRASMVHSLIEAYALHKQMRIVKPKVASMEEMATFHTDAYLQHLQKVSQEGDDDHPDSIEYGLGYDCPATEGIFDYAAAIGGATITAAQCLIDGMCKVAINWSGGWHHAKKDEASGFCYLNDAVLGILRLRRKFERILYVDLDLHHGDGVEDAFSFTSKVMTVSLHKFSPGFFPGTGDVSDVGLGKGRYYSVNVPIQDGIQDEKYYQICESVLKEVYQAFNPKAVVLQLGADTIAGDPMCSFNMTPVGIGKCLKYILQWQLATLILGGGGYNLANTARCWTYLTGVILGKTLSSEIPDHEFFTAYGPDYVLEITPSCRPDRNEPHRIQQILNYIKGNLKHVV

[14] = target: T3, Histone deacetylase (Homo sapiens) (UniProt Q13547+O15379+Q9UBN7+Q92769+Q9UQL6+Q8WUI4+Q9BY41+Q96DB2+P56524+Q9UKV0+Q969S8); experiment: Inhibition of HDAC in human DU-145 cells assessed as increase in histone H3 acetylation at 50 to 100 uM after 24 hrs by immunofluorescence microscopy; type: cell-based; details: dose 50-100 µM
How it was run: (§5)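 Cells were fixed in 4% PFA and permeabilized in TBS-T/BSA. Staining used anti-acetyl-H3 (Lys9/Lys14) at 1:2000, an AlexaFluor 488 secondary and DAPI. At least five random fields were imaged by fluorescence microscopy; three independent experiments.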

[15] = Drug uptake in BALB/c mouse blood at 40 mg/kg, ip measured upto 60 mins by mass spectroscopy analysis; type: ADME, organism-based; details: in vivo, 1 h; how it was run: as §3
[16] = Half life in Swiss Webster mouse blood at 40 mg/kg, ip by LC-MS/MS analysis; type: ADME, organism-based; details: in vivo; how it was run: as §2
[17] = AUC in Swiss Webster mouse brain at 40 mg/kg, ip by LC-MS/MS analysis; type: ADME, organism-based; parameters: dose 40 mg/kg; details: in vivo; how it was run: as §2
[18] = tested on: DU-145; experiment: Cytotoxicity against human DU-145 cells assessed as reduction in cell viability at 100 uM incubated for 48 hrs by MTT assay; type: functional; how it was run: as §4
[19] = target: T3, Histone deacetylase (Homo sapiens); experiment: Inhibition of HDAC in human DU-145 cells assessed as increase in histone H3 acetylation after 24 hrs by immunofluorescence microscopy; type: cell-based; how it was run: as §5
[20] = target: T1, Histone deacetylase 2; experiment: Inhibition of HDAC2 in human DU-145 cells assessed as increase in histone H3 acetylation after 24 hrs by immunofluorescence microscopy; type: cell-based
[21] = Elimination rate in Swiss Webster mouse blood at 40 mg/kg, ip by LC-MS/MS analysis; type: ADME, organism-based; how it was run: as §2
[22] = Tmax in Swiss Webster mouse brain at 40 mg/kg, ip by LC-MS/MS analysis; type: ADME, organism-based; how it was run: as §2
[23] = Cmax in Swiss Webster mouse brain at 40 mg/kg, ip by LC-MS/MS analysis; type: ADME, organism-based; parameters: route intraperitoneal, dose 40 mg/kg; how it was run: as §2
[24] = Elimination rate in Swiss Webster mouse brain at 40 mg/kg, ip by LC-MS/MS analysis; type: ADME, organism-based; how it was run: as §2

T1 sequence (Q92769 whole entry): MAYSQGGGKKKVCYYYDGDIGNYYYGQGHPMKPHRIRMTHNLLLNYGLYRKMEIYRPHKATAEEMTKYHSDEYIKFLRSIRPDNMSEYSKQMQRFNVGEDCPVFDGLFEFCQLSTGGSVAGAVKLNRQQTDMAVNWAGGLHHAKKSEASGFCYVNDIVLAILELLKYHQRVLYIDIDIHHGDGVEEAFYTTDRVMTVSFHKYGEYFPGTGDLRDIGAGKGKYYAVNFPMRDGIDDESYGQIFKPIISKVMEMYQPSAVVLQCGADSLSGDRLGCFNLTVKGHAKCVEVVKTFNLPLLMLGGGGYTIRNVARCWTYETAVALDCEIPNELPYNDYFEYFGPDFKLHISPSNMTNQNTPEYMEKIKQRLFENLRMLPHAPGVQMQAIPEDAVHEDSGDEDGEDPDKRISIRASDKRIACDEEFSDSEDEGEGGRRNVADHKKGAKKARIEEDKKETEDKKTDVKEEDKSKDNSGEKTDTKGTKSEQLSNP
Sequence of Histone deacetylase 3 (O15379 whole entry): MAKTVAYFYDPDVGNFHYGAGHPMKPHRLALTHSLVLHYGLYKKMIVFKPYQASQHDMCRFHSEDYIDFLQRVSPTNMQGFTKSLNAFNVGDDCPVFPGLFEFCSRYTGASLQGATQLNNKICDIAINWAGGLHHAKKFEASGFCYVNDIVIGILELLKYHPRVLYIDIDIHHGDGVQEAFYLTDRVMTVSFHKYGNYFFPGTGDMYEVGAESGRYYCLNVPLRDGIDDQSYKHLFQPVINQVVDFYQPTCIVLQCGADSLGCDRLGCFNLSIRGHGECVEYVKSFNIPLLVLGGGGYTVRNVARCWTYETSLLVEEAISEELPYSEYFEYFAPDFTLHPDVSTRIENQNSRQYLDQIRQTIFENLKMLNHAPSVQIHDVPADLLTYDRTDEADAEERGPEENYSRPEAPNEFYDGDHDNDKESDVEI

Structure (SMILES): CC(C)(C)OC(=O)CC(O)/C=C/CCSSCC/C=C/C(O)CC(=O)OC(C)(C)C (stereo not given)
- IC50 [1]: 100 µM
- Cmax [2]: 530 ng/g
- k el [3]: 0.000283 s⁻¹
- Activity [4]: Dose-Dependent Effect
- CC50 ([4]; read-out: LD50 (the source's name)): 39 µM
- Drug uptake [5]: Active
- Drug uptake [6]: Active
- Tmax [7]: 10 min
- Cmax [8]: 131.2 ng/mL
- t1/2 [9]: 13.4 min
- IC50 [10]: 8 µM
- IC50 [11]: 10 µM
- inhibition at 50 µM [12]: 50%
- IC50 [13]: 11 µM
- inhibition [14]: Active
- Drug uptake [15]: Active
- t1/2 [16]: 45.4 min
- AUC [17]: 2019 ng·min/g
- inhibition at 100 µM [18]: 80%
- inhibition [19]: Dose-Dependent Effect
- IC50 [20]: 10 µM
- k el [21]: 0.000367 s⁻¹
- Tmax [22]: 10 min
- Cmax [23]: 82.5 ng/g
- k el [24]: 0.000867 s⁻¹
